# An excerpt weighted towards active compounds, which were near 1.8% of everything screened.
# CHRM4 agonist = CHRM4 agonism in calcium assay. P08173. CHO-K1 hM4/Gqi5, Fluo-8 calcium fluorescence; vehicle 0%, full acetylcholine response 100%. activation, % at 3 µM. 0.14% of 360,000 active. AID 624127;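 active = activation above the run mean over all test wells plus 3 SD, cut at about 32% in these data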;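 note: peak over basal fluorescence ratio per well then scaled between controls; 0% = DMSO wells and 100% = acetylcholine at EC100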
# Target sequence (P08173 whole entry, looked up): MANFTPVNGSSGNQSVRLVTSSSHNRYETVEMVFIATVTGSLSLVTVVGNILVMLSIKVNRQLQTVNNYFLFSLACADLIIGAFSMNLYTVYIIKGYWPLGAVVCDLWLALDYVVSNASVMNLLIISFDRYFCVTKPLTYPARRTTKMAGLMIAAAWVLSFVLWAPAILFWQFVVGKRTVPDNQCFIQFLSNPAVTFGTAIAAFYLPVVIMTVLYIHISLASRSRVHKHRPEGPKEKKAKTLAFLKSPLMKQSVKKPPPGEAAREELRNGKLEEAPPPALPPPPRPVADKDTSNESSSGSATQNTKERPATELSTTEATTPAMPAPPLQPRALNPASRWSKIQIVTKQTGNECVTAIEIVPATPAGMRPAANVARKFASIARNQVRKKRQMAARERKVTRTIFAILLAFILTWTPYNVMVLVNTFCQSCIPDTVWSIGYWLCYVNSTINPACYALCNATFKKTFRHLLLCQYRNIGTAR
# CHRM5 agonist = CHRM5 agonism in calcium assay; CHO-K1 hM5 cells, Fluo-8 calcium fluorescence; 0% DMSO wells, 100% maximal acetylcholine response; 0.19% of 360,000 active; activation, % at 3 µM;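 active = activation above the run's mean over test compounds plus 3 SD, cut at about 23% in these data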;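 note: signal is peak over basal fluorescence ratio across the kinetic read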
# M4 antag = antagonists of human muscarinic M4 receptor (CHRM4); P08173; CHO-hM4 cells, ACh EC80, Fluo-8 calcium fluorescence; inhibition, % at 3 µM; 0.73% of 360,000 active;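 active = inhibition above its plate's cutoff, the mean inhibition of sample wells plus 3 SD, cut at about 27% in these data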;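 note: 0% = acetylcholine EC80 with DMSO and 100% = DMSO without agonist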
# M5 PAM = positive allosteric modulators of human muscarinic M5 receptor; CHO-K1 hM5, Fluo-8 calcium, ACh EC20 PAM; 0% = ACh EC20, 100% = ACh EC100; activation, % at 3 µM; 0.3% of 360,000 active; AID 624038;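 active = activation above the run cutoff, the mean activation of all test compounds plus 3 SD, cut at about 18% in these data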
#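 Assay system: CHO-K1 hM5 cells / Incubation: Fluo-8 loading 80 min at 37 °C plus 30 min room temperature / Technique: Fluo-8 calcium dye fluorescence, kinetic read / Repeats: single replicate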
# CHRM5 antagonist = antagonists of human muscarinic M5 receptor (CHRM5). CHO-hM5 cells, Fluo-8 calcium fluorescence, ACh EC80. P08912. AID 624040. inhibition, % at 3 µM. 0.59% of 360,000 active;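 active = inhibition above a per-plate cutoff, the mean of that plate's test compounds plus 3 SD, cut at about 27% in these data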;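 note: 0% = acetylcholine EC80 with DMSO and 100% = DMSO without agonist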
# CHRM4 PAM = CHRM4 positive allosteric modulation | P08173 | CHO-K1 hM4/Gqi5, Fluo-8 calcium fluorescence, ACh EC20; 0% = ACh EC20, 100% = maximal ACh | activation, % at 3 µM | 0.4% of 360,000 active | AID 624126;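 active = activation above its plate's cutoff, the mean activation of sample wells plus 3 SD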
# An asterisk follows results filed as active.
SMILES,CHRM4 agonist,CHRM5 agonist,M4 antag,M5 PAM,CHRM5 antagonist,CHRM4 PAM
CC12CCC(O)CC1CCC1C2CCC2(C)C(C(=O)CO)CCC12 (centres undefined),11.7,4.8,-17.2,-10.9,3.9,-5.1
Cc1cc(C(=O)OC(C)C(=O)Nc2ccccc2)c(C)n1C1CC1 (centres undefined),0.9,-0.3,-7.9,-0.8,4.8,2.1
CC(=O)c1ccc(NC2=NCCCS2)cc1,2.0,-5.5,11.2,-8.4,30.8*,-10.6
CC(=O)O[C@H]1CC[C@@]2(C)[C@H](C1)C(=O)C[C@H]1[C@@H]3CC[C@@H]4[C@@H](CN5C[C@@H](C)CC[C@H]5[C@@]4(C)O)[C@@H]3C[C@@H]12,-0.1,-7.2,65.1*,-6.0,10.4,-15.1
O=C1NC(=O)C(Nc2ccccc2)C(=O)N1,1.1,0.3,13.7,1.1,8.4,5.2
COC(=O)C1=C(c2ccc(OC)c(OC)c2)C[C@@H]2CC[C@H]1N2C(=O)NCc1ccco1,0.1,-2.7,-10.6,5.4,7.3,1.4
Cc1nc(SCc2c(Cl)cccc2Cl)nc(OC(=O)N(C)C)c1C,2.6,-0.3,5.6,1.8,0.0,34.0*
COC(=O)C1=C(c2ccc(F)cc2OCc2ccccc2)C[C@@H]2CC[C@H]1N2C(=O)NCc1ccccc1OC,0.8,-10.6,32.8*,-37.6,12.3,-15.7
CC1=C(O)C(=O)C=C2C1=CC=C1C2(C)CCC2(C)C3CC(C)(C(=O)O)CCC3(C)CCC12C (centres undefined),11.3,3.6,91.2*,-23.3,37.1*,-10.6
CN1C2CCC1CC(OC(=O)c1ccc(Cl)cc1)C2 (centres undefined),2.1,-11.7,21.3,-14.8,31.8*,-11.3
c1ccc(CNC2CN3CCC2CC3)cc1 (centres undefined),0.7,-8.5,8.9,-33.2,15.6,-8.3
C[n+]1c(-c2ccccc2)c2cc(N)ccc2c2ccc(N)cc21,11.1,3.0,15.9,-13.9,14.0,-9.7
CCc1c(-c2ccccc2)nc2ccccc2c1C(=O)N1CCC2(CC1)OCCO2,1.3,-2.4,1.6,-5.8,8.1,-2.4
Cc1cc(C)nc(N2Cc3ccccc3C2=N)n1,0.0,-9.0,1.0,3.9,3.7,-3.9
COc1c(OP2(=S)OCC(C)(C)CO2)cnn(C2CCCCC2)c1=O,3.1,2.5,4.4,1.5,-3.5,1.9
O=C(NCCN1CCC2(CC1)C(=O)NCN2c1cccc(F)c1)c1ccc2ccccc2c1,107.0*,51.7*,101.2*,-25.4,98.9*,-17.9
CC[n+]1c(/C=C/C=C/c2ccc(N(C)C)cc2)sc2ccccc21,23.4,-2.0,55.4*,-29.6,50.6*,-14.0
S=C(NCCc1ccccc1)N1Cc2ccc(Br)cc2-n2nncc2C1,9.2,-2.1,-10.8,-6.0,-0.8,-0.4
O=c1[nH]c2ccccc2n1C1CCN(Cc2ccc(-c3[nH]c4cc5ncnc5cc4nc3-c3ccccc3)cc2)CC1,13.5,67.3*,7.3,-21.9,14.2,-9.4
CC1=C[C@@H]2c3cccc4[nH]cc(c34)C[C@H]2N(C)C1,2.3,-7.2,56.9*,-14.3,1.8,-15.9
C[N+](C)(C)CC#CCN1CCCC1=O,107.4*,99.0*,95.4*,-13.3,97.8*,-19.6
O=C(COC(=O)Cc1ccccc1)NC(=O)NC1CCCCC1,0.5,2.2,-1.3,-2.2,4.8,5.6
CCOC(=O)[C@]12Cc3c(cc(OC)c(OC)c3OC)[C@H]1N(C1CCCCC1)C(=O)c1ccccc12,-1.2,11.5,8.7,11.6,6.1,0.3
CNc1cc(Cl)c2nonc2c1[N+](=O)[O-],-1.8,-5.5,34.0*,-7.3,15.2,-6.2
O=C(NCC1=C(c2ccc3ccccc3c2)C[C@@H]2CC[C@H]1N2Cc1ccco1)c1ccc([N+](=O)[O-])cc1,9.4,-3.3,4.5,-6.0,11.1,-13.8
O=C(Nc1ccc(C(=O)O)cc1)Oc1ccc(N(CCCl)CCCl)cc1,0.6,2.6,-1.3,0.2,1.2,3.3
c1coc(CN2Cc3ccccc3-n3nncc3C2)c1,1.9,-0.6,-1.7,6.5,-9.7,10.8
CC(C)(C)NC(=S)N1Cc2ccccc2-n2nncc2C1,0.9,-0.9,-12.3,3.2,-15.3,-0.6

# Source: PubChem BioAssay (The Scripps Research Institute Molecular Screening Center)
